Experimental data reported in ChEMBL document CHEMBL2407075, “Sulphonamido-quinoxalines: search for anticancer agent” (Eur J Med Chem, 2013).

How the values were obtained:
Format in all cases: functional
[1] = system: DU-145; experiment: Growth inhibition of human DU145 cells assessed as cell growth at 10^-4 M after 48 hrs by sulforhodamine B assay; conditions: DU-145, 48 h, read-out: Activity
In short: (§1)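 Five-dose NCI-60 run (0.01, 0.1, 1, 10 and 100 µM, as 10-fold dilutions from a DMSO stock made at 400× the top final level). Cells were grown in RPMI 1640 with 5% FBS and 2 mM glutamine and plated for 24 h. They were then exposed for 48 h at 37 °C and 5% CO2. TCA fixation was followed by SRB staining with A515 read-out. Percent growth was taken relative to time-zero and control plates.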

[2] = system: OVCAR-4; experiment: Growth inhibition of human OVCAR4 cells assessed as cell growth at 10^-4 M after 48 hrs by sulforhodamine B assay; conditions: OVCAR-4, 48 h, read-out: Activity
[3] = system: SK-MEL-5; experiment: Growth inhibition of human SK-MEL-5 cells assessed as cell growth at 10^-4 M after 48 hrs by sulforhodamine B assay; conditions: SK-MEL-5, 48 h, read-out: Activity
[4] = system: HCT-116; experiment: Growth inhibition of human HCT116 cells assessed as cell growth at 10^-4 M after 48 hrs by sulforhodamine B assay; conditions: HCT-116, 48 h, read-out: Activity
In short: (§2)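 Five-dose screen at NCI. Cells in RPMI 1640 with 5% FBS and 2 mM L-glutamine, seeded at 5000–40,000 cells/well and grown 24 h at 37 °C, 5% CO2 before dosing, with time-zero plates TCA-fixed. Drug diluted from DMSO stock to 0.01, 0.1, 1, 10 and 100 µM final, 48 h. Cells fixed with cold TCA (10% final), stained with 0.4% SRB and read at 515 nm. Percent growth from Tz, control and test absorbances; GI50, TGI and LC50 from dose-response curves.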

[5] = system: NCI-H322M; experiment: Growth inhibition of human NCI-H322M cells assessed as cell growth at 10^-4 M after 48 hrs by sulforhodamine B assay; conditions: read-out: Activity
[6] = system: NCI-H226; experiment: Growth inhibition of human NCI-H226 cells assessed as cell growth at 10^-4 M after 48 hrs by sulforhodamine B assay; conditions: NCI-H226, 48 h, read-out: Activity
[7] = system: HOP-92; experiment: Growth inhibition of human HOP92 cells assessed as cell growth at 10^-4 M after 48 hrs by sulforhodamine B assay; conditions: HOP-92, 48 h, read-out: Activity; in short: as §2
[8] = Growth inhibition of human EKVX cells assessed as cell growth at 10^-4 M after 48 hrs by sulforhodamine B assay; conditions: read-out: Activity; in short: as §1
[9] = system: SR; experiment: Growth inhibition of human SR cells assessed as cell growth at 10^-4 M after 48 hrs by sulforhodamine B assay; conditions: read-out: Activity
[10] = system: UACC-257; experiment: Growth inhibition of human UACC257 cells assessed as cell growth at 10^-5 M after 48 hrs by sulforhodamine B assay; conditions: UACC-257, 48 h, read-out: Activity
[11] = system: SF-295; experiment: Growth inhibition of human SF295 cells assessed as cell growth at 10^-5 M after 48 hrs by sulforhodamine B assay; conditions: SF-295, 48 h, read-out: Activity
[12] = system: HT-29; experiment: Growth inhibition of human HT-29 cells assessed as cell growth at 10^-5 M after 48 hrs by sulforhodamine B assay; conditions: HT-29, 48 h, read-out: Activity; in short: as §2
[13] = system: HCT-116; experiment: Growth inhibition of human HCT116 cells assessed as cell growth at 10^-5 M after 48 hrs by sulforhodamine B assay; conditions: HCT-116, 48 h, read-out: Activity; in short: as §2
[14] = system: HL-60(TB); experiment: Growth inhibition of human HL-60(TB) cells assessed as cell growth at 10^-5 M after 48 hrs by sulforhodamine B assay; conditions: HL-60, 48 h, read-out: Activity
In short: (§3)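 HL-60(TB) suspension cells were treated 48 h at 37 °C within the five-dose series (0.01–100 µM), fixed with 16% final TCA and SRB-stained, read at 515 nm. Percentage growth at each concentration = (Ti−Tz)/(C−Tz)×100, or (Ti−Tz)/Tz×100 when Ti<Tz, with time-zero (Tz) and untreated control (C) plates.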

[15] = system: UACC-62; experiment: Growth inhibition of human UACC62 cells assessed as cell growth at 10^-6 M after 48 hrs by sulforhodamine B assay; conditions: UACC-62, 48 h, read-out: Activity
[16] = system: LOX IMVI; experiment: Growth inhibition of human LOXIMVI cells assessed as cell growth at 10^-6 M after 48 hrs by sulforhodamine B assay; conditions: read-out: Activity
[17] = system: HT-29; experiment: Growth inhibition of human HT-29 cells assessed as cell growth at 10^-6 M after 48 hrs by sulforhodamine B assay; conditions: HT-29, 48 h, read-out: Activity; in short: as §2
[18] = system: HL-60(TB); experiment: Growth inhibition of human HL-60(TB) cells assessed as cell growth at 10^-6 M after 48 hrs by sulforhodamine B assay; conditions: HL-60, 48 h, read-out: Activity; in short: as §3
[19] = system: T47D; experiment: Growth inhibition of human T47D cells assessed as cell growth at 10^-7 M after 48 hrs by sulforhodamine B assay; conditions: read-out: Activity
[20] = Growth inhibition of human NCI-ADR-RES cells assessed as cell growth at 10^-7 M after 48 hrs by sulforhodamine B assay; conditions: read-out: Activity
[21] = system: OVCAR-8; experiment: Growth inhibition of human OVCAR8 cells assessed as cell growth at 10^-7 M after 48 hrs by sulforhodamine B assay; conditions: OVCAR-8, 48 h, read-out: Activity
[22] = system: M14; experiment: Growth inhibition of human M14 cells assessed as cell growth at 10^-7 M after 48 hrs by sulforhodamine B assay; conditions: M14, 48 h, read-out: Activity
[23] = system: SW-620; experiment: Growth inhibition of human SW620 cells assessed as cell growth at 10^-8 M after 48 hrs by sulforhodamine B assay; conditions: SW-620, 48 h, read-out: Activity
[24] = system: HCT-15; experiment: Growth inhibition of human HCT15 cells assessed as cell growth at 10^-8 M after 48 hrs by sulforhodamine B assay; conditions: HCT-15, 48 h, read-out: Activity; in short: as §2
[25] = system: NCI-H522; experiment: Growth inhibition of human NCI-H522 cells assessed as cell growth at 10^-8 M after 48 hrs by sulforhodamine B assay; conditions: NCI-H522, 48 h, read-out: Activity
[26] = Growth inhibition of human EKVX cells assessed as cell growth at 10^-8 M after 48 hrs by sulforhodamine B assay; conditions: read-out: Activity; in short: as §2
[27] = system: TK-10; experiment: Growth inhibition of human TK10 cells after 48 hrs by sulforhodamine B assay; conditions: TK-10, 48 h; for CC50: read-out: LC50 (the source's name)
In short: (§4)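 Adherent cells in RPMI 1640 with 5% FBS and 2 mM L-glutamine were plated at 5000–40,000 cells/well and grown 24 h. Five concentrations (0.01–100 µM, DMSO stock) were added for 48 h at 37 °C. Cells were fixed with cold TCA (10% final) and stained with SRB, read at 515 nm. GI50 came from log concentration–growth curves against time-zero and control plates.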

[28] = system: MDA-MB-435; experiment: Growth inhibition of human MDA-MB-435 cells after 48 hrs by sulforhodamine B assay; conditions: MDA-MB-435, 48 h, read-out: LC50 (the source's name); in short: as §4
[29] = system: NCI-H460; experiment: Growth inhibition of human NCI-H460 cells after 48 hrs by sulforhodamine B assay; conditions: NCI-H460, 48 h; for CC50: read-out: LC50 (the source's name); in short: as §4

Structure (SMILES)	growth at 100 µM [1] [%]	growth at 100 µM [2] [%]	growth at 100 µM [3] [%]	growth at 100 µM [4] [%]	growth at 100 µM [5] [%]	growth at 100 µM [6] [%]	growth at 100 µM [7] [%]	growth at 100 µM [8] [%]	growth at 100 µM [9] [%]	growth at 10 µM [10] [%]	growth at 10 µM [11] [%]	growth at 10 µM [12] [%]	growth at 10 µM [13] [%]	growth at 10 µM [14] [%]	growth at 1 µM [15] [%]	growth at 1 µM [16] [%]	growth at 1 µM [17] [%]	growth at 1 µM [18] [%]	growth at 0.1 µM [19] [%]	growth at 0.1 µM [20] [%]	other results
O=S(=O)(Nc1ccc(Cl)cc1)c1ccc2nc(-c3ccccc3)c(-c3ccccc3)nc2c1	65	52	52	52	88	73	32	65	50	-24	-53	-55	1	-32	76	89	85	89	90	102	growth at 0.1 µM [21]: 101%; growth at 0.1 µM [22]: 85%; growth at 0.01 µM [23]: 93%; growth at 0.01 µM [24]: 100%; growth at 0.01 µM [25]: 93%; growth at 0.01 µM [26]: 97%; TGI [27]: > 100 µM; CC50 [27]: > 100 µM; CC50 [28]: > 100 µM; CC50 [29]: > 100 µM
O=S(=O)(Nc1ccccn1)c1ccc2nc(-c3ccccc3)c(-c3ccccc3)nc2c1	59	21	41	39	65	70	1	50	18	-25	-56	-37	1	-30	75	88	79	74	85	102	growth at 0.1 µM [21]: 97%; growth at 0.1 µM [22]: 89%; growth at 0.01 µM [23]: 101%; growth at 0.01 µM [24]: 100%; growth at 0.01 µM [25]: 89%; growth at 0.01 µM [26]: 100%; TGI [27]: > 100 µM; CC50 [27]: > 100 µM; CC50 [28]: > 100 µM; TGI [29]: > 100 µM; CC50 [29]: > 100 µM
